Test results reported in ChEMBL document CHEMBL1138351, “Small, potent, and selective diaryl phosphonate inhibitors for urokinase-type plasminogen activator with in vivo antimetastatic properties” (J Med Chem, 2007).

Experiments:
[1] = Antitumor activity aganist Brown Norwegian rat bearing BN472 tumor assessed as reduction of tumor size at 0.1 mg/kg, ip administered once daily after 4 days of tumor transplantation for 17 to 18 days relative to control; type: functional; design: scale not given: the % may be the effect or the level left; details: route intraperitoneal
Procedure, shortened: (§1)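 Rats bearing orthotopic BN472 breast tumours (grown three days) were dosed i.p. daily from day 4 for 17–18 days at 0.1 or 1 mg/kg. Vehicle-only i.p. controls were included. Tumour size and tumour weight were measured at the end of the treatment period and compared with controls.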

Rattus norvegicus [2] = assay: Toxicity in Brown Norwegian rat bearing BN472 tumor assessed as increase in kidney weight at 0.1 mg/kg, ip administered once daily after 4 days of tumor transplantation for 17 to 18 days relative to control; type: organism-based; design: dose 0.1 mg/kg, route intraperitoneal; details: in vivo
Procedure, shortened: (§2)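 Orthotopic BN472 breast tumour model in rats. Daily i.p. dosing at 0.1 or 1 mg/kg started on day 4 and ran 17–18 days, with vehicle-only i.p. controls. Side effects were assessed from body weight and the weights of several organs, compared with controls.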

Rattus norvegicus [3] = assay: Toxicity in Brown Norwegian rat bearing BN472 tumor assessed as effect on body weight at 1 mg/kg, ip administered once daily after 4 days of tumor transplantation for 17 to 18 days relative to control; type: organism-based; design: dose 1 mg/kg, route intraperitoneal; details: in vivo; procedure, shortened: as §2
Rattus norvegicus [4] = assay: Toxicity in Brown Norwegian rat bearing BN472 tumor assessed as increase in uterus weight at 0.1 mg/kg, ip administered once daily after 4 days of tumor transplantation for 17 to 18 days relative to control; type: organism-based; design: dose 0.1 mg/kg, route intraperitoneal; details: in vivo; procedure, shortened: as §2
Rattus norvegicus [5] = assay: Toxicity in Brown Norwegian rat bearing BN472 tumor assessed as effect on body weight at 0.1 mg/kg, ip administered once daily after 4 days of tumor transplantation for 17 to 18 days relative to control; type: organism-based; design: dose 0.1 mg/kg, route intraperitoneal; details: in vivo; procedure, shortened: as §2
Prothrombin = Prothrombin (Mus musculus, UniProt P19221); assay: Inhibition of mouse thrombin
[6] = Antimetastatic activity against Brown Norwegian rat bearing BN472 tumor assessed as reduction of axillary lymph node weight at 0.1 mg/kg, ip administered once daily after 4 days of tumor transplantation for 17 to 18 days relative to control; type: functional; design: scale not given: the % may be the effect or the level left; details: route intraperitoneal
Procedure, shortened: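 BN472 breast tumours implanted orthotopically in rats and left to grow three days. From day 4, compounds were given i.p. daily for 17–18 days at 0.1 or 1 mg/kg. Controls received vehicle i.p. only. Lung foci were counted and axillary lymph nodes weighed at the end of treatment. Groups were compared with control at an unadjusted significance level of P 0.05.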

Rattus norvegicus [7] = assay: Toxicity in Brown Norwegian rat bearing BN472 tumor assessed as increase in lung weight at 1 mg/kg, ip administered once daily after 4 days of tumor transplantation for 17 to 18 days relative to control; type: organism-based; design: dose 1 mg/kg, route intraperitoneal; details: in vivo; procedure, shortened: as §2
[8] = Antitumor activity aganist Brown Norwegian rat bearing BN472 tumor assessed as reduction of tumor weight at 0.1 mg/kg, ip administered once daily after 4 days of tumor transplantation for 17 to 18 days relative to control; type: functional; design: scale not given: the % may be the effect or the level left; details: route intraperitoneal; procedure, shortened: as §1
Rattus norvegicus [9] = assay: Toxicity in Brown Norwegian rat bearing BN472 tumor assessed as decrease in adrenal weight at 0.1 mg/kg, ip administered once daily after 4 days of tumor transplantation for 17 to 18 days relative to control; type: organism-based; design: dose 0.1 mg/kg, route intraperitoneal; scale not given: the % may be the effect or the level left; details: in vivo; procedure, shortened: as §2
[10] = Antimetastatic activity against Brown Norwegian rat bearing BN472 tumor assessed as reduction of interpectoral lymph node weight at 0.1 mg/kg, ip administered once daily after 4 days of tumor transplantation for 17 to 18 days relative to control; type: functional; design: scale not given: the % may be the effect or the level left; details: route intraperitoneal

SMILES: COC(=O)NC(Cc1ccc(NC(=N)N)cc1)P(=O)(Oc1ccc(NC(C)=O)cc1)Oc1ccc(NC(C)=O)cc1 (stereo unspecified)
- Activity [1]: 10%
- Activity (Rattus norvegicus [2]): 7%
- Activity (Rattus norvegicus [3]): 170.5 g
- Activity (Rattus norvegicus [4]): 16%
- Activity (Rattus norvegicus [5]): 163.5 g
- IC50 (Prothrombin): 4.5 µM
- Activity [6]: 49%
- Activity (Rattus norvegicus [7]): 7%
- Activity [8]: 15%
- Activity (Rattus norvegicus [9]): 5%
- Activity [10]: 3%
